Laboratory results published in ChEMBL document CHEMBL3763081, “Synthesis, evaluation and structure-activity relationship of new 3-carboxamide coumarins as FXIIa inhibitors” (Eur J Med Chem, 2016).
In brackets after ≈: the same amount, converted by molar mass.

How the values were obtained:
[1] = target: T1, Coagulation factor XII (Homo sapiens) (UniProt P00748); assay: Inhibition of human factor 12a using S-2302 as substrate assessed as para-nitroaniline release at 50 uM preincubated for 10 mins followed by substrate addition measured after 30 mins by HPLC-UV analysis
T1 sequence (whole entry): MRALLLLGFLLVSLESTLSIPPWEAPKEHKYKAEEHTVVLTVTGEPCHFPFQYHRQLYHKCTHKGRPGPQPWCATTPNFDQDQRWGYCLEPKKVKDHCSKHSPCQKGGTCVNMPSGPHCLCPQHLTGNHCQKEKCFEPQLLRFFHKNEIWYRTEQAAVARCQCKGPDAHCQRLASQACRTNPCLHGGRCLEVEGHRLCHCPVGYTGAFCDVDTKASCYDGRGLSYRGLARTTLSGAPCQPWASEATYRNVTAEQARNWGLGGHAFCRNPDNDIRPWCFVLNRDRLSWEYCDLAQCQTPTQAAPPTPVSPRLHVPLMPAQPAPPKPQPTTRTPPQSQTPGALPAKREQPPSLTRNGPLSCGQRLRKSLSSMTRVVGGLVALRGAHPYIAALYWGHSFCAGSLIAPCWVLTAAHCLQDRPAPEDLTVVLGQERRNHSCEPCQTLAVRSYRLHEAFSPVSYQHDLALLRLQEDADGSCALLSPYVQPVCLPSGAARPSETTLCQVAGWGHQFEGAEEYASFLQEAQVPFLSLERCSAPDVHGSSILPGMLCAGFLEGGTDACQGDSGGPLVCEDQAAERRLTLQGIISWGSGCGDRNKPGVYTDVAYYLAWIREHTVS
Outline: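 Human FXIIa 145 nM in 0.5 mM Tris-Imidazole, 0.15 M NaCl, pH 7.9, preincubated 10 min at 25 C with compound (DMSO). S-2302 (2.5 mM) added and hydrolysis run 30 min, then stopped with 10% acetic acid. Wells diluted 1:1 in acetonitrile. Released p-NA quantified by C18 HPLC-UV at 375 nm (AUC). % inhibition = [1-(AUCdrug/AUCvehicle)]*100.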

[2] = Solubility of compound at pH 6.5; type: physicochemical; conditions: buffer
[3] = target: T2, Coagulation factor XII (Homo sapiens, UniProt P00748); assay: Inhibition of human factor 12a using S-2302 as substrate assessed as para-nitroaniline release preincubated for 10 mins followed by substrate addition measured after 30 mins by HPLC-UV analysis
T2 sequence (P00748 whole entry): T1 sequence (whole entry)
Outline: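 FXIIa IC50 assay. Human enzyme 145 nM in Tris-Imidazole/NaCl buffer, pH 7.9, 10 min at 25 C with compound, then S-2302 (2.5 mM) for 30 min and acetic acid stop. p-NA AUC measured by HPLC-UV at 375 nm. Nine concentrations from 100 nM upward, in duplicate. Sigmoid fit of % inhibition vs log concentration by non-linear regression; values reported as mean with 95% CI.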

[4] = target: T3, Coagulation factor VII (Homo sapiens) (UniProt P08709); assay: Inhibition of human factor 7a using chromozymt-PA as substrate at 100 uM preincubated for 10 mins followed by substrate addition measured for 10 mins by microplate reader analysis
T3 sequence (whole entry): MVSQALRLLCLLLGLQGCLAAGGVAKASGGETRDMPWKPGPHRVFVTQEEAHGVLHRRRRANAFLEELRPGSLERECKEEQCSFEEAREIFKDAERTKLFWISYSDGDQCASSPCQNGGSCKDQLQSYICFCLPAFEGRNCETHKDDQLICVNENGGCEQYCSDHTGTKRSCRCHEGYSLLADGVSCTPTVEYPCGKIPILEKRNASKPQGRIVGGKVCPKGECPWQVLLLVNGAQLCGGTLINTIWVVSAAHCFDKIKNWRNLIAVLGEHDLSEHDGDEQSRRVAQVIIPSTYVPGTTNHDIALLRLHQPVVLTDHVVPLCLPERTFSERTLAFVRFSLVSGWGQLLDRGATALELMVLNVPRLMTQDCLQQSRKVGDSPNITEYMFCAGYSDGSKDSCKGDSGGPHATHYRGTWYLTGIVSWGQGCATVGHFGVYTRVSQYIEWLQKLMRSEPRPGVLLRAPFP
Outline: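 Compound preincubated 10 min at 25 C. Chromozym t-PA (5 mM) added and OD405 monitored continuously for 10 min. Inhibition from slope ratio against vehicle.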

[5] = target: Plasma kallikrein (Homo sapiens) (UniProt P03952); assay: Inhibition of human plasma kallikrein using S-2302 as substrate at 100 uM preincubated for 10 mins followed by substrate addition measured for 5 mins by microplate reader analysis; type: cell-free
Sequence of Plasma kallikrein (Homo sapiens) (P03952 20-390 limits assumed): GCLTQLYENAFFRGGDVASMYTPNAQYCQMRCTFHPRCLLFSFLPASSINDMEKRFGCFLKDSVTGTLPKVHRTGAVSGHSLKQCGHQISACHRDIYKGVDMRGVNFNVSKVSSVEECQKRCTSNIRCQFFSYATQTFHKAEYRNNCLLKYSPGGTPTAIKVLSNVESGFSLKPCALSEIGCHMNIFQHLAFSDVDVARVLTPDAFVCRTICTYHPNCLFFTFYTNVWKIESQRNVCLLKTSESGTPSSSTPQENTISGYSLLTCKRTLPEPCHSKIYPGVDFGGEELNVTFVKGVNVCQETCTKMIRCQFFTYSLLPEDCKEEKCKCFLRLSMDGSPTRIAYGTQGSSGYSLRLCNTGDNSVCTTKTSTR
Sequence of Plasma kallikrein (Homo sapiens) (P03952 391-638 limits assumed): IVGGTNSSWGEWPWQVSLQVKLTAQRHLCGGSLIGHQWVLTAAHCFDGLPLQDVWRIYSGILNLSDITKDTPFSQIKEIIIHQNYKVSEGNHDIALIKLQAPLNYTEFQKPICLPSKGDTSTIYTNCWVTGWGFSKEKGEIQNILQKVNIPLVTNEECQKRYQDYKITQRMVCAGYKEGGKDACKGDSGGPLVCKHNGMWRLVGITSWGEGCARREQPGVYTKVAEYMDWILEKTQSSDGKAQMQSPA
Outline: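 Human plasma kallikrein 50 nM in 0.05 M Tris-HCl, 0.5 mM EDTA, 0.05% Tween 20, 0.15 M NaCl, pH 7.4. 10 min preincubation with compound at 25 C, then S-2302 (4 mM). OD405 read continuously for 5 min. % inhibition = [1-(slope inhibitor/slope vehicle)]*100.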

[6] = target: Prothrombin (Homo sapiens) (UniProt P00734); assay: Inhibition of human thrombin using S-2238 as substrate at 100 uM preincubated for 10 mins followed by substrate addition measured for 5 mins by microplate reader analysis
Outline: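 Compound (DMSO) preincubated 10 min at 25 C, then S-2238 (2.5 mM). OD405 monitored continuously for 5 min. Slope-based % inhibition against vehicle control.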

[7] = target: Coagulation factor X (Homo sapiens) (UniProt P00742); assay: Inhibition of human factor 10a using S-2765 as substrate at 100 uM preincubated for 10 mins followed by substrate addition measured for 5 mins by microplate reader analysis
Sequence of Coagulation factor X (Homo sapiens) (P00742 41-179 limits assumed): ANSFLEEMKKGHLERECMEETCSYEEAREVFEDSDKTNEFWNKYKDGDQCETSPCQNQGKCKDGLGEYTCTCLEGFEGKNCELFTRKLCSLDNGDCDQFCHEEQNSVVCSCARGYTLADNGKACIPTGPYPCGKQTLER
Sequence of Coagulation factor X (Homo sapiens) (P00742 235-488 limits assumed): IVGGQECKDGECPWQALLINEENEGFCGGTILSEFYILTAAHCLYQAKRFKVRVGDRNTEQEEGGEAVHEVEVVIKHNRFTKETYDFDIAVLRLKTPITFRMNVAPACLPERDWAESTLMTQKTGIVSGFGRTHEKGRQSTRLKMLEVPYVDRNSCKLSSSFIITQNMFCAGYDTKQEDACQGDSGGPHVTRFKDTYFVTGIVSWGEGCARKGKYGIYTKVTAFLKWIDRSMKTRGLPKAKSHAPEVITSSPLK
Outline: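 Compound added from DMSO and held with enzyme 10 min at 25 C. S-2765 (1 mM) then added and OD405 followed continuously for 5 min. % inhibition = [1-(slope inhibitor/slope vehicle)]*100.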

SMILES	inhibition [1] [%]	solubility [2] [µg/mL]	IC50 [3] [µM]	inhibition [4] [%]	inhibition [5] [%]	inhibition [6] [%]	inhibition [7] [%]
Cl.NCc1ccc2oc(=O)c(C(=O)Nc3ccccc3)cc2c1	26	9900	–	–	–	–	–
O=C(Nc1ccccc1O)c1cc2cc(Cl)cc(Br)c2oc1=O	99	0.71 (≈ 1.8 µM)	7	< 10	< 10	< 10	< 10
NCCNC(=O)c1cc2cc(Cl)cc(Br)c2oc1=O.O=C(O)C(F)(F)F	23	61900	–	–	–	–	–
O=C(O)c1cc(Cl)ccc1NC(=O)c1cc2cc(Cl)cc(Br)c2oc1=O	75	36 (≈ 78.8 µM)	–	–	–	–	–
O=C(Nc1ccc(Cl)cc1O)c1cc2cc(Cl)cc(Br)c2oc1=O	99	0.11 (≈ 0.256 µM)	8	< 10	< 10	< 10	< 10
O=C(NCCN1CCOCC1)c1cc2cc(Br)cc(Br)c2oc1=O	14	500 (≈ 1090 µM)	–	–	–	–	–
O=C(Nc1cccc(O)c1)c1cc2cc(Cl)cc(Br)c2oc1=O	90	1.4 (≈ 3.55 µM)	34	< 10	< 10	< 10	< 10
CN(C)CCNC(=O)c1cc2cc(Cl)cc(Cl)c2oc1=O	29	2200 (≈ 6680 µM)	–	–	–	–	–
O=C(NCCN1CCOCC1)c1cc2cc(Cl)cc(Cl)c2oc1=O	20	400 (≈ 1080 µM)	–	–	–	–	–
O=C(Nc1ccccc1)c1cc2cc(Cl)cc(Br)c2oc1=O	90	0.59 (≈ 1.56 µM)	16	< 10	< 10	< 10	< 10
CN(C)CCNC(=O)c1cc2cc(Br)cc(Br)c2oc1=O	30	3000 (≈ 7180 µM)	–	–	–	–	–
O=C(Nc1ccccc1)c1cc2cc(CN3CCCC3)ccc2oc1=O	21	3400 (≈ 9760 µM)	–	–	–	–	–
O=C(Nc1cc(Cl)ccc1O)c1cc2cc(Cl)cc(Br)c2oc1=O	99	0.1 (≈ 0.233 µM)	5	< 10	< 10	< 10	< 10
CN(C)CCNC(=O)c1cc2cc(Cl)cc(Br)c2oc1=O	26	2400 (≈ 6420 µM)	–	–	–	–	–
O=C(Nc1ccccc1)c1cc2cc(CO)ccc2oc1=O	14	52 (≈ 176 µM)	–	–	–	–	–
O=C(NCCN1CCOCC1)c1cc2cc(Cl)cc(Br)c2oc1=O	17	400 (≈ 962 µM)	–	–	–	–	–
O=C(Nc1ccccc1)c1cc2cc(CN3CCOCC3)ccc2oc1=O	18	48 (≈ 132 µM)	–	–	–	–	–
O=C(Nc1ccc(O)cc1)c1cc2cc(Cl)cc(Br)c2oc1=O	90	1.5 (≈ 3.8 µM)	41	< 10	< 10	< 10	< 10
O=C(Nc1ccccc1)c1cc2cc(CN3CCCCC3)ccc2oc1=O	28	700 (≈ 1930 µM)	–	–	–	–	–
CCN(CC)Cc1ccc2oc(=O)c(C(=O)Nc3ccccc3)cc2c1	14	2900 (≈ 8280 µM)	–	–	–	–	–
